# Where “and” joins values, the source holds several entries; their conditions need not be identical. Equal values may be shown once.
# Columns and labels:
# SP6 RNA polymerase = target: T1, SP6 RNA polymerase (Enterobacteria phage SP6, UniProt P06221); assay: Efficiency of cap analog incorporation into short RNA25 in IVT; type: biochemical; details: RNA25nt, densitometry
# T1 sequence (P06221 1-874): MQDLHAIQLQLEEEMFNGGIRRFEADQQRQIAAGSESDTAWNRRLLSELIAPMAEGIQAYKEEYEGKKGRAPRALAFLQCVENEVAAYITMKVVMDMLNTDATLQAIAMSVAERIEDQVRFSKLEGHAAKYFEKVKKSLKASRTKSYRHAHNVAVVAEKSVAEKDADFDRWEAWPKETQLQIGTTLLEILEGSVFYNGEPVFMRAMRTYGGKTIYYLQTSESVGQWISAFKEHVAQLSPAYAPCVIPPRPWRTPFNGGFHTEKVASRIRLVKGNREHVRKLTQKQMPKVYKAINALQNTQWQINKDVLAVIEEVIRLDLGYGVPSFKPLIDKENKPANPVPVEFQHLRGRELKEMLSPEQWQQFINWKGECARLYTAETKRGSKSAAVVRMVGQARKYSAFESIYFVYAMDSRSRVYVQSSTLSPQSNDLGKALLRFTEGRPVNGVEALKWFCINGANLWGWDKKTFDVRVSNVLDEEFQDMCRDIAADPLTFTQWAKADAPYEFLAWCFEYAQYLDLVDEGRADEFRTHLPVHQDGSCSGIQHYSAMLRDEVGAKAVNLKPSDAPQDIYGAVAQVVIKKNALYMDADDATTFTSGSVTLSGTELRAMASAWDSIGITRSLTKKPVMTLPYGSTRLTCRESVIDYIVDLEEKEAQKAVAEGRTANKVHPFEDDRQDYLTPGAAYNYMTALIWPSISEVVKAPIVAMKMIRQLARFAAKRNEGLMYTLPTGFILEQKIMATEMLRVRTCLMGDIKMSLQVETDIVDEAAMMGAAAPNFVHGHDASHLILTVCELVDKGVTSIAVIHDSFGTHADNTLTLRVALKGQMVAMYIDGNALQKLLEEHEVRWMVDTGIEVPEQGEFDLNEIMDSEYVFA
# Method in brief: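 DNase I digestion. 3′ ends trimmed with DNAzyme (30 pmol per 400 ng RNA, 50 mM Tris pH 7.4, 50 mM MgCl2, 1 h, 37°C), giving 25-nt RNA. Capped versus uncapped pppRNA bands quantified densitometrically.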
# hNudt16 = hNudt16 (Homo sapiens, UniProt Q96DE0); assay: 5′ cap hydrolysis of analog-capped RNA25 with hNudt16; type: biochemical; details: 30 min reaction with hNudt16; for % of hydrolysis SP6 product: RNA made with SP6 polymerase; for % of hydrolysis T7 product: RNA made with T7 polymerase
# Sequence of hNudt16 (Q96DE0 whole entry): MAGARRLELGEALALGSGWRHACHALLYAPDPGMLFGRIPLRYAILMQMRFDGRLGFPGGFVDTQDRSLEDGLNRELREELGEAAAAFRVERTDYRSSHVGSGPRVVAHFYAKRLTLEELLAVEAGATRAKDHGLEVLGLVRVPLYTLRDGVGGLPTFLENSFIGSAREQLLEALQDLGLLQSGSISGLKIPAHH
# Method in brief: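 Substrate: 50 ng 25-nt cap-analog RNA with trimmed 3′ ends. Digested with 2.5 µM hNudt16 in 40 mM Tris pH 7.9, 100 mM NaCl, 6 mM MgCl2, 2 mM DTT for 30 min at 37°C. Stopped with formamide loading dye, 5 min at 75°C. Run on 15% polyacrylamide/7 M urea, SYBR Gold stain. Hydrolysis = densitometric % loss of capped band; mean ± SD, three experiments. Orientation inferred from hydrolysis pattern.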
# murine eIF4E = murine eIF4E (Mus musculus, UniProt P63073); assay: Thermal stability of eIF4E by DSF in the presence of cap analogs; type: binding; details: for ΔTm (at 100 μM of ligand): in relation to eIF4E in apo form; for Tm (at 100 μM of ligand): murine eIF4E, 100 μM ligand, apo form 38.42
# Sequence of murine eIF4E (P63073 28-217): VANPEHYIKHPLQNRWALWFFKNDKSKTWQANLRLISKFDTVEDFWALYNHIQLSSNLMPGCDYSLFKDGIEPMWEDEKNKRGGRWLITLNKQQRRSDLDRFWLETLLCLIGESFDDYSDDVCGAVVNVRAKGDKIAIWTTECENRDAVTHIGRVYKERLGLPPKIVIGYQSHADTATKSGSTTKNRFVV
# Method in brief: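 Murine eIF4E (aa 28–217), 4 μM final, with 5× SYPRO Orange in HEPES/KOH pH 7.2, 100 mM KCl, 0.5 mM EDTA, 1 mM DTT. Test compound at 100 μM final (single point) or 1–100 μM series. Heated 22–95°C at 0.5°C/30 sec, fluorescence read each step. Normalized signal fitted to a two-state denaturation model for Tm. ΔTm is relative to apo eIF4E. Apparent Kd is from ΔTm change with rising ligand concentration.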
# [1] = tested on: Rabbit reticulocyte lysate; assay: Translation of luciferase mRNA capped with cap analogs in RRL system; type: biochemical; details: for Relative cap-dependent translation efficiency / Relative translation efficiency: Rabbit reticulocyte lysate; for Relative cap-dependent translation efficiency: relative to m^7GpppG; for Relative translation efficiency: relative to m^7GpppG-capped transcript
# Method in brief: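 Firefly luciferase mRNA made by SP6 transcription of PCR template, 1 h at 37°C, with 0.5 mM ATP/CTP/UTP, 0.1 mM GTP, 0.5 mM cap analog (cap:GTP 5:1). Then DNase I treatment. Translated in 40% Flexi rabbit reticulocyte lysate with 0.01 mM amino acids, 0.9 mM Mg acetate, 190 mM K acetate. Lysate preincubated 60 min at 30°C, then 60 min with mRNA. Luciferase luminescence expressed relative to m7GpppG-capped mRNA.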
# [2] = target: cap-dependent translation in RRL system; type: biochemical, rabbit; details: inhibition of ARCA-mRNA luciferase translation in RRL system; mean ± SD
# Method in brief: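 Flexi rabbit reticulocyte lysate preincubated 60 min at 30°C under cap-dependent conditions. Then m2^7,3′O GpppG-capped firefly luciferase mRNA was added together with increasing concentrations of cap analog, and incubated a further 60 min at 30°C. Luminescence read immediately. IC50 by nonlinear regression; mean ± SD of ≥3 independent replicates. Ratio expresses IC50 relative to m7GpppG control.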
# [3] = tested on: cap-dependent translation; details: translation inhibition; ref Wojcik et al. 2021; cited from earlier work
capped fraction (capping efficiency) (SP6 RNA polymerase) [%],% of hydrolysis SP6 product (hNudt16),% of hydrolysis T7 product (hNudt16) [%],ΔTm (at 100 μM of ligand) (murine eIF4E),"ΔTm (at 100 μM of ligand) (murine eIF4E; listed as m2^7,3'OGpppG) [°C]",Tm (at 100 μM of ligand) (murine eIF4E) [°C],Relative cap-dependent translation efficiency [1],Relative translation efficiency [1],"Relative translation efficiency ([1]; listed as m2^7,3'-OGpppG)",IC50 [2] [µM],translation level in comparison to m^7GpppG-capped transcript ([1]; RRL) [%],SMILES,IC50 [3] [µM]
65.8 ± 2.4,8.7 ± 2.0%,4.81,around 10 °C,9.11,47.53,1.53 ± 0.20,1.47,1.47 ± 0.17,–,–,"CO[C@H]1[C@@H](O)[C@H]([n+]2cn(C)c3c(=O)[nH]c(N)nc32)O[C@@H]1COP(=O)([O-])OP(=O)(O)OP(=O)(O)OC[C@H]1O[C@@H](n2cnc3c(=O)[nH]c(N)nc32)[C@H](O)[C@@H]1O [m2^7,3′OGpppG]",–
74.3 ± 3.5,45.74%,32.24,–,–,48.10,1,1,–,8.94 ± 0.86,–,Cn1c[n+]([C@@H]2O[C@H](COP(=O)(O)OP(=O)([O-])OP(=O)(O)OC[C@H]3O[C@@H](n4cnc5c(=O)[nH]c(N)nc54)[C@H](O)[C@@H]3O)[C@@H](O)[C@H]2O)c2nc(N)[nH]c(=O)c21 [m^7GpppG],11.4 ± 2.4
–,–,–,–,–,38.62,0,0.09 ± 0.06,–,–,~10,Nc1nc2c(ncn2[C@@H]2O[C@H](COP(=O)(O)OP(=O)(O)OP(=O)(O)OC[C@H]3O[C@@H](n4cnc5c(N)ncnc54)[C@H](O)[C@@H]3O)[C@@H](O)[C@H]2O)c(=O)[nH]1 [ApppG],–
85.3 ± 0.8,86.2 ± 3.9% and 86.18%,82.06,–,–,–,–,–,–,–,–,Nc1nc2c(ncn2[C@@H]2O[C@H](COP(=O)(O)OP(=O)(O)OP(=O)(O)OC[C@H]3O[C@@H](n4cnc5c(=O)[nH]c(N)nc54)[C@H](O)[C@@H]3O)[C@@H](O)[C@H]2O)c(=O)[nH]1 [GpppG],–
